Assay results reported in ChEMBL document CHEMBL1150385, “Synthesis and evaluation of [2-(4-quinolyloxy)phenyl]methanone derivatives: novel selective inhibitors of transforming growth factor-beta kinase” (J Med Chem, 2008).

Tests used:
[1] = Inhibition of TGF-beta expressed in human A549 cells assessed as luciferase activity after 4 hrs by Smad2/3 reporter assay; type: cell-based
In short: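 A549 human lung epithelial cells stably carrying a luciferase reporter driven by four tandem Smad2/3 binding sequences (p(SBE)4-Luc); cells given test compound together with TGF-β1 (2 ng/ml), cultured 4 h, then luciferase activity read by chemiluminescence (Steady Glo); IC50 values reported.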

[2] = molecular target: Proto-oncogene tyrosine-protein kinase Src (Homo sapiens, UniProt P12931); test: Inhibition of c-Src
Sequence of Proto-oncogene tyrosine-protein kinase Src (P12931 2-536 limits assumed): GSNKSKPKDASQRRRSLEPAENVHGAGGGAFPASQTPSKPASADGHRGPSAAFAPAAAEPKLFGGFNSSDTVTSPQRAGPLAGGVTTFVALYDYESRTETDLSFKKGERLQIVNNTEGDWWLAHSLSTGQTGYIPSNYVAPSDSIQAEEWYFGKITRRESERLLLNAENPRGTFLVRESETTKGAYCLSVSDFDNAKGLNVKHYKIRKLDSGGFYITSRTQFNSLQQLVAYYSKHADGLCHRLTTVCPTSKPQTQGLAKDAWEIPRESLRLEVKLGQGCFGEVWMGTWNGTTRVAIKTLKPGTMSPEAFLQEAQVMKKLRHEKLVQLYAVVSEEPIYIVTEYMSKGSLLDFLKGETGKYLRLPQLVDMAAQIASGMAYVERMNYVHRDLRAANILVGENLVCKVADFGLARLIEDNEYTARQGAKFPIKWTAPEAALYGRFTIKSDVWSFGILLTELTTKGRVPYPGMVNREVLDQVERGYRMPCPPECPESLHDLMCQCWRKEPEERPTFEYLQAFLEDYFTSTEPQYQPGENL

TGF-beta receptor type-1 = molecular target: T1, TGF-beta receptor type-1 (Homo sapiens, UniProt P36897); test: Inhibition of ALK5 by filter binding assay
T1 sequence (P36897 whole entry): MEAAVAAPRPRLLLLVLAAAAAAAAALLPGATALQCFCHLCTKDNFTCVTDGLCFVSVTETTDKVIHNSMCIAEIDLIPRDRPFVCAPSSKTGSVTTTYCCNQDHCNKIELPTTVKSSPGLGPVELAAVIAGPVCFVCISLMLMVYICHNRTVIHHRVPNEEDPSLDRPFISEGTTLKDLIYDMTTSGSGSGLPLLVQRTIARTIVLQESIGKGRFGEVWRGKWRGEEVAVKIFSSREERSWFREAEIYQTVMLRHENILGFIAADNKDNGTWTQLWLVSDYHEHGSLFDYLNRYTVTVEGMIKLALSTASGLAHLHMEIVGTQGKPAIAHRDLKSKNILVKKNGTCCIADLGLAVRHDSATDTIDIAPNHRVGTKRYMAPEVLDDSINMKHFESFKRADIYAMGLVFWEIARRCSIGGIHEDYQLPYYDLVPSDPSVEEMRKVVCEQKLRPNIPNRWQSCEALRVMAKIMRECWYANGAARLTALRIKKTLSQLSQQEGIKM

[3] = Inhibition of TGF-beta mediated Smad2 phosphorylation in human A549 cells after 30 mins by Western blot; type: cell-based; conditions: A549, 0.5 h

Structure (SMILES) | IC50 [1] | other results
COc1cc2nccc(Oc3ccccc3C(=O)c3ccccc3)c2cc1OC | 4700 nM | IC50 [2]: 4500 nM; IC50 (TGF-beta receptor type-1): 16000 nM
COc1cc2nccc(Oc3ccc(C)cc3C(=O)c3ccccc3)c2cc1OC | 640 nM | IC50 [2]: 1700 nM; IC50 (TGF-beta receptor type-1): 2700 nM; IC50 [3]: 500 nM
COc1cc2nccc(Oc3cc(C)c(C)cc3C(=O)c3ccccc3)c2cc1OC | 1400 nM | 
COc1cc2nccc(Oc3cc(C)c(Cl)cc3C(=O)c3ccccc3)c2cc1OC | 2100 nM | 
COc1cc2nccc(Oc3ccc(Br)cc3C(=O)c3ccccc3)c2cc1OC | 3200 nM | 
COc1ccc(Oc2ccnc3cc(OC)c(OC)cc23)c(C(=O)c2ccccc2)c1 | > 10000 nM | 
COc1cc2nccc(Oc3ccc(Cl)cc3C(=O)c3ccccc3)c2cc1OC | 2700 nM | 
COc1cc2nccc(Oc3ccc(C)cc3C(=O)c3ccc(C(C)(C)C)cc3)c2cc1OC | 8500 nM | 
COc1cc2nccc(Oc3ccc(C)cc3C=O)c2cc1OC | > 10000 nM | 
COc1cc2nccc(Oc3ccc(C)cc3C(C)=O)c2cc1OC | 2300 nM | IC50 [2]: 8400 nM; IC50 (TGF-beta receptor type-1): 4400 nM
CCc1ccc(Oc2ccnc3cc(OC)c(OC)cc23)c(C(C)=O)c1 | 830 nM | 
CCCc1ccc(Oc2ccnc3cc(OC)c(OC)cc23)c(C(C)=O)c1 | 540 nM | 
COc1cc2nccc(Oc3ccc(C)cc3C(=O)C3CCCC3)c2cc1OC | 2200 nM | 
COc1cc2nccc(Oc3cc(C)c(Cl)cc3C(C)=O)c2cc1OC | 420 nM | 
COc1cc2nccc(Oc3ccc(C)cc3C(=O)N3CCCCC3)c2cc1OC | > 10000 nM | 
COc1cc2nccc(Oc3ccc(C)cc3C(=O)c3ccco3)c2cc1OC | 2700 nM | 

Structure (SMILES) | IC50 [1] | other results
COc1cc2nccc(Oc3cc(C)c(C)cc3C(C)=O)c2cc1OC | 370 nM | IC50 [2]: 13000 nM; IC50 (TGF-beta receptor type-1): 630 nM; IC50 [3]: 500 nM
COc1cc(Oc2ccnc3cc(OC)c(OC)cc23)c(C(C)=O)cc1OC | > 10000 nM | 
COc1cc2nccc(Oc3ccccc3C(C)=O)c2cc1OC | > 10000 nM | 
CCC(=O)c1cc(OC)ccc1Oc1ccnc2cc(OC)c(OC)cc12 | 1100 nM | 
CCC(=O)c1ccc(OC)cc1Oc1ccnc2cc(OC)c(OC)cc12 | 1800 nM | 
COc1cc2nccc(Oc3ccc(C)cc3C(=O)c3ccno3)c2cc1OC | 2500 nM | 
COc1ccc(Oc2ccnc3cc(OC)c(OC)cc23)c(C(C)=O)c1 | 590 nM | 
CCCOc1ccc(Oc2ccnc3cc(OC)c(OC)cc23)c(C(C)=O)c1 | > 10000 nM | 
COc1cc2nccc(Oc3cc(C)ccc3C(C)=O)c2cc1OC | 5500 nM | 
CCCCc1ccc(Oc2ccnc3cc(OC)c(OC)cc23)c(C(C)=O)c1 | 2200 nM | 
COc1ccc(C(=O)c2ccccc2)c(Oc2ccnc3cc(OC)c(OC)cc23)c1 | 4900 nM | 
CCOc1ccc(Oc2ccnc3cc(OC)c(OC)cc23)c(C(C)=O)c1 | 5600 nM | 
COc1ccc(C(C)=O)c(Oc2ccnc3cc(OC)c(OC)cc23)c1 | 8800 nM | 
COc1cc2nccc(Oc3ccc(F)cc3C(C)=O)c2cc1OC | 3800 nM | 
CCC(=O)c1cc(C)ccc1Oc1ccnc2cc(OC)c(OC)cc12 | 620 nM | 
